Data reported in ChEMBL document CHEMBL5058577, “EUbOPEN Chemogenomics Library 2 (Multiplex)” (2022).

Test system: HEK-293T
Assay: Multiplex assay against HEK293T
Assay type: toxicity, cell-based
Conditions: human
How it was run: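 With compound added, live cells were imaged on a CQ1 microscope at 37°C and 5% CO2; staining with Hoechst33342, BioTracker Green Microtubule Cytoskeleton Dye, MitoTracker Red and Annexin V Alexa Fluor 680 had been done at seeding. The CellPathfinder machine-learning gating scheme split cells into Hoechst high-intensity objects or normal cells, normal cells into healthy, pyknosed or fragmented nuclei, and pyknosed cells into mitotic or apoptotic. The tubulin, mitochondrial-mass and membrane-permeability phenotypes are per cents of healthy-nucleus cells.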

[1] = 12 h, 1 µM, compound concentration 1 uM, replicate 1
[2] = 12 h, 1 µM, compound concentration 1 uM, replicate 2
[3] = 12 h, 10 µM, compound concentration 10 uM, replicate 1
[4] = 12 h, 10 µM, compound concentration 10 uM, replicate 2
[5] = 24 h, 1 µM, compound concentration 1 uM, replicate 1
[6] = 24 h, 1 µM, compound concentration 1 uM, replicate 2
[7] = 24 h, 10 µM, compound concentration 10 uM, replicate 1
[8] = 24 h, 10 µM, compound concentration 10 uM, replicate 2
[9] = 48 h, 1 µM, compound concentration 1 uM, replicate 1
[10] = 48 h, 1 µM, compound concentration 1 uM, replicate 2
[11] = 48 h, 10 µM, compound concentration 10 uM, replicate 1
[12] = 48 h, 10 µM, compound concentration 10 uM, replicate 2

Question: Which “Population Apoptotic (%)” value [1] does the source give for CN(C)C(=O)Cn1cc(-c2ccc(-c3cncc4ccccc34)cc2)cn1 here?
Answer: 52%

Question: And the “Population Fragmented Nuclei (%)” value [1]?
Answer: 5%

Question: What about the “Population Healthy Nuclei (%)” value [1] of the same compound?
Answer: 81%

Question: What about the “Population Hoechst High Intensity Objects (%)” value [1] of the same compound?
Answer: 7%

Question: And the “Population Membrane Permeable-Phenotype (%)” value [1]?
Answer: 0%

Question: And the “Population Mitochondria Different-Phenotype (%)” value [1]?
Answer: 50%

Question: And the “Population Mitotic Cells (%)” value [1]?
Answer: 47%

Question: What about the “Population Normal (%)” value [1] of the same compound?
Answer: 92%

Question: And the “Population Pyknosed Nuclei (%)” value [1]?
Answer: 12%

Question: And the “Population Tubulin-Different-Phenotype (%)” value [1]?
Answer: 35%

Question: And the “Total Cell Count” value [1]?
Answer: 411

Question: And the “Population Apoptotic (%)” value [2]?
Answer: 40%

Question: What about the “Population Fragmented Nuclei (%)” value [2] of the same compound?
Answer: 4%

Question: And the “Population Healthy Nuclei (%)” value [2]?
Answer: 80%

Question: What about the “Population Hoechst High Intensity Objects (%)” value [2] of the same compound?
Answer: 2%

Question: What about the “Population Mitochondria Different-Phenotype (%)” value [2] of the same compound?
Answer: 58%

Question: What about the “Population Mitotic Cells (%)” value [2] of the same compound?
Answer: 59%

Question: And the “Population Normal (%)” value [2]?
Answer: 97%

Question: What about the “Population Pyknosed Nuclei (%)” value [2] of the same compound?
Answer: 14%

Question: What about the “Population Tubulin-Different-Phenotype (%)” value [2] of the same compound?
Answer: 23%

Question: And the “Total Cell Count” value [2]?
Answer: 337

Question: And the “Population Apoptotic (%)” value [3]?
Answer: 48%

Question: And the “Population Fragmented Nuclei (%)” value [3]?
Answer: 8%

Question: And the “Population Healthy Nuclei (%)” value [3]?
Answer: 73%

Question: And the “Population Hoechst High Intensity Objects (%)” value [3]?
Answer: 6%

Question: What about the “Population Membrane Permeable-Phenotype (%)” value [3] of the same compound?
Answer: 0%

Question: And the “Population Mitochondria Different-Phenotype (%)” value [3]?
Answer: 65%

Question: And the “Population Mitotic Cells (%)” value [3]?
Answer: 51%

Question: And the “Population Normal (%)” value [3]?
Answer: 93%

Question: What about the “Population Pyknosed Nuclei (%)” value [3] of the same compound?
Answer: 17%

Question: And the “Population Tubulin-Different-Phenotype (%)” value [3]?
Answer: 47%

Question: And the “Total Cell Count” value [3]?
Answer: 264

Question: What about the “Population Apoptotic (%)” value [4] of the same compound?
Answer: 69%

Question: What about the “Population Healthy Nuclei (%)” value [4] of the same compound?
Answer: 76%

Question: And the “Population Hoechst High Intensity Objects (%)” value [4]?
Answer: 19%

Question: What about the “Population Mitochondria Different-Phenotype (%)” value [4] of the same compound?
Answer: 69%

Question: And the “Population Mitotic Cells (%)” value [4]?
Answer: 30%

Question: And the “Population Normal (%)” value [4]?
Answer: 80%

Question: What about the “Population Pyknosed Nuclei (%)” value [4] of the same compound?
Answer: 15%

Question: What about the “Population Tubulin-Different-Phenotype (%)” value [4] of the same compound?
Answer: 43%

Question: And the “Total Cell Count” value [4]?
Answer: 321

Question: What about the “Population Apoptotic (%)” value [5] of the same compound?
Answer: 47%

Question: And the “Population Fragmented Nuclei (%)” value [5]?
Answer: 10%

Question: What about the “Population Healthy Nuclei (%)” value [5] of the same compound?
Answer: 79%

Question: And the “Population Hoechst High Intensity Objects (%)” value [5]?
Answer: 6%

Question: And the “Population Membrane Permeable-Phenotype (%)” value [5]?
Answer: 0%

Question: What about the “Population Mitochondria Different-Phenotype (%)” value [5] of the same compound?
Answer: 38%

Question: And the “Population Mitotic Cells (%)” value [5]?
Answer: 52%

Question: And the “Population Normal (%)” value [5]?
Answer: 93%

Question: And the “Population Pyknosed Nuclei (%)” value [5]?
Answer: 10%

Question: And the “Population Tubulin-Different-Phenotype (%)” value [5]?
Answer: 24%

Question: What about the “Total Cell Count” value [5] of the same compound?
Answer: 498

Question: What about the “Population Apoptotic (%)” value [6] of the same compound?
Answer: 40%

Question: What about the “Population Fragmented Nuclei (%)” value [6] of the same compound?
Answer: 6%

Question: What about the “Population Healthy Nuclei (%)” value [6] of the same compound?
Answer: 82%

Question: What about the “Population Hoechst High Intensity Objects (%)” value [6] of the same compound?
Answer: 7%

Question: And the “Population Mitochondria Different-Phenotype (%)” value [6]?
Answer: 45%

Question: What about the “Population Mitotic Cells (%)” value [6] of the same compound?
Answer: 60%

Question: What about the “Population Normal (%)” value [6] of the same compound?
Answer: 92%

Question: What about the “Population Tubulin-Different-Phenotype (%)” value [6] of the same compound?
Answer: 23%

Question: And the “Total Cell Count” value [6]?
Answer: 355

Question: What about the “Population Apoptotic (%)” value [7] of the same compound?
Answer: 48%

Question: And the “Population Fragmented Nuclei (%)” value [7]?
Answer: 9%

Question: What about the “Population Healthy Nuclei (%)” value [7] of the same compound?
Answer: 75%

Question: And the “Population Hoechst High Intensity Objects (%)” value [7]?
Answer: 6%

Question: And the “Population Membrane Permeable-Phenotype (%)” value [7]?
Answer: 0%

Question: What about the “Population Mitochondria Different-Phenotype (%)” value [7] of the same compound?
Answer: 65%

Question: What about the “Population Mitotic Cells (%)” value [7] of the same compound?
Answer: 51%

Question: What about the “Population Normal (%)” value [7] of the same compound?
Answer: 93%

Question: And the “Population Pyknosed Nuclei (%)” value [7]?
Answer: 14%

Question: What about the “Population Tubulin-Different-Phenotype (%)” value [7] of the same compound?
Answer: 44%

Question: What about the “Total Cell Count” value [7] of the same compound?
Answer: 283

Question: And the “Population Apoptotic (%)” value [8]?
Answer: 45%

Question: What about the “Population Fragmented Nuclei (%)” value [8] of the same compound?
Answer: 10%

Question: What about the “Population Hoechst High Intensity Objects (%)” value [8] of the same compound?
Answer: 14%

Question: And the “Population Mitochondria Different-Phenotype (%)” value [8]?
Answer: 53%

Question: What about the “Population Mitotic Cells (%)” value [8] of the same compound?
Answer: 54%

Question: And the “Population Normal (%)” value [8]?
Answer: 85%

Question: And the “Population Pyknosed Nuclei (%)” value [8]?
Answer: 13%

Question: What about the “Population Tubulin-Different-Phenotype (%)” value [8] of the same compound?
Answer: 30%

Question: What about the “Total Cell Count” value [8] of the same compound?
Answer: 362

Question: What about the “Population Apoptotic (%)” value [9] of the same compound?
Answer: 35%

Question: And the “Population Fragmented Nuclei (%)” value [9]?
Answer: 19%

Question: What about the “Population Healthy Nuclei (%)” value [9] of the same compound?
Answer: 74%

Question: And the “Population Hoechst High Intensity Objects (%)” value [9]?
Answer: 8%

Question: And the “Population Membrane Permeable-Phenotype (%)” value [9]?
Answer: 1%

Question: And the “Population Mitochondria Different-Phenotype (%)” value [9]?
Answer: 40%

Question: What about the “Population Mitotic Cells (%)” value [9] of the same compound?
Answer: 64%

Question: And the “Population Normal (%)” value [9]?
Answer: 91%

Question: And the “Population Pyknosed Nuclei (%)” value [9]?
Answer: 6%

Question: And the “Population Tubulin-Different-Phenotype (%)” value [9]?
Answer: 25%

Question: What about the “Total Cell Count” value [9] of the same compound?
Answer: 554

Question: And the “Population Apoptotic (%)” value [10]?
Answer: 60%

Question: What about the “Population Fragmented Nuclei (%)” value [10] of the same compound?
Answer: 11%

Question: And the “Population Healthy Nuclei (%)” value [10]?
Answer: 82%

Question: What about the “Population Hoechst High Intensity Objects (%)” value [10] of the same compound?
Answer: 5%

Question: And the “Population Membrane Permeable-Phenotype (%)” value [10]?
Answer: 0%

Question: What about the “Population Mitochondria Different-Phenotype (%)” value [10] of the same compound?
Answer: 32%

Question: What about the “Population Mitotic Cells (%)” value [10] of the same compound?
Answer: 39%

Question: And the “Population Normal (%)” value [10]?
Answer: 94%

Question: And the “Population Pyknosed Nuclei (%)” value [10]?
Answer: 5%

Question: What about the “Population Tubulin-Different-Phenotype (%)” value [10] of the same compound?
Answer: 17%

Question: And the “Total Cell Count” value [10]?
Answer: 430

Question: And the “Population Apoptotic (%)” value [11]?
Answer: 66%

Question: What about the “Population Fragmented Nuclei (%)” value [11] of the same compound?
Answer: 23%

Question: What about the “Population Healthy Nuclei (%)” value [11] of the same compound?
Answer: 63%

Question: And the “Population Hoechst High Intensity Objects (%)” value [11]?
Answer: 11%

Question: And the “Population Membrane Permeable-Phenotype (%)” value [11]?
Answer: 0%

Question: What about the “Population Mitochondria Different-Phenotype (%)” value [11] of the same compound?
Answer: 56%

Question: What about the “Population Mitotic Cells (%)” value [11] of the same compound?
Answer: 33%

Question: And the “Population Normal (%)” value [11]?
Answer: 88%

Question: What about the “Population Pyknosed Nuclei (%)” value [11] of the same compound?
Answer: 12%

Question: And the “Population Tubulin-Different-Phenotype (%)” value [11]?
Answer: 30%

Question: And the “Total Cell Count” value [11]?
Answer: 379

Question: And the “Population Apoptotic (%)” value [12]?
Answer: 59%

Question: And the “Population Healthy Nuclei (%)” value [12]?
Answer: 70%

Question: And the “Population Hoechst High Intensity Objects (%)” value [12]?
Answer: 8%

Question: What about the “Population Mitochondria Different-Phenotype (%)” value [12] of the same compound?
Answer: 43%

Question: And the “Population Mitotic Cells (%)” value [12]?
Answer: 40%

Question: What about the “Population Normal (%)” value [12] of the same compound?
Answer: 91%

Question: What about the “Population Pyknosed Nuclei (%)” value [12] of the same compound?
Answer: 6%

Question: And the “Population Tubulin-Different-Phenotype (%)” value [12]?
Answer: 23%

Question: What about the “Total Cell Count” value [12] of the same compound?
Answer: 429
